# High-throughput results as filed in PubChem BioAssay.
# FLuc inh counter: Photinus pyralis luciferase inhibition counter-screen | P08659 | ATPLite firefly luciferase biochemical luminescence, 10 min | inhibition, % at 10 µM | actives 1.5% (n = 200,000) | AID 1006;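 active = inhibition above about 50% when tested at 10 µM, limit read from the data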
# TRAIL sens C8: sensitizes caspase-8 expressing cells to TRAIL; actives 1% (n = 360,000); AID 624354; inhibition (viability loss, TRAIL sensitization), % at 10 µM; NB7+C8 cells + TRAIL, ATPlite viability luminescence;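 active = compounds causing at least 50% loss of cell viability in the single-dose screen, relative to plate controls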
# PPC-1+TRAIL kill: kills PPC-1 cancer cells in the presence of TRAIL; PPC-1 cells + TRAIL, ATPLite viability luminescence; cell killing (% activity), % at 4 µM or 5 µM; actives 0.41% (n = 220,000); AID 1443;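 active = cell killing above 50% in the first pass at 4 µM, then a duplicate retest at 5 µM averaging 50% or more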;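 note: plate controls were cells with TRAIL plus DMSO for no effect and medium-only wells lacking cells for full effect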
# FLuc act counter: affects firefly luciferase, flagging false hits in luciferase stimulation screens; ATPlite luciferase biochemical, luminescence, 10 min; 0 = ATP-free wells, 1 = DMSO control; AID 1027; activation factor at 10 µM; P08659; 200,000 tested, under 10 active;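 active = luciferase activation factor, scaled between plate controls, of at least 2 with compound at 10 µM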
#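 Assay system: Luciferase/luciferin detection reagent, cell-free biochemical luciferase assay / Read-out: luciferase activation / Benchmarks: No-ATP low control, compound-free enzyme-plus-ATP high control / Medium: PBS buffer for ATP / Detection: luminescence measurement of luciferase light output / Schedule: 10 min at ambient temperature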
# * hit, by the source's call; · = not tested or not shown. Rows were chosen to be rich in hits. Some 1.5% of all compounds tested hit in one or more screens of this group.
SMILES,FLuc inh counter,TRAIL sens C8,PPC-1+TRAIL kill,FLuc act counter
COC(=O)C1=C(c2cccc(Cl)c2)C[C@@H]2CC[C@H]1N2C(=O)N1CCCC1,·,1.8,·,·
CCOc1ccc(-c2cc(C(=O)N3CCC4(CC3)OCCO4)c3ccccc3n2)cc1,·,70.6*,·,·
O=C1NCN(c2ccccc2)C12CCN(C(c1cc3ccccc3o1)c1nnnn1C1CCCCC1)CC2 (stereo not given),·,1.1,·,·
Cc1[nH]nc2ccc(-c3cncc(OC[C@@H](N)Cc4c[nH]c5ccccc45)c3)cc12,·,90.1*,·,·
COc1cc(/C=C/C(=O)c2c(O)n(CCc3ccccc3)c(=O)[nH]c2=O)ccc1O,55.5*,3.7,35.0,0.4
CC1=C(N2CC2)C(=O)C(CO)=C(N2CC2)C1=O,·,77.3*,·,·
COc1ccc(-c2nc3ccccc3c(=O)o2)cc1,54.9*,55.4*,47.1,0.5
Cc1ccccc1CN1Cc2cnnn2-c2ccccc2C1C#N (stereo not given),·,49.5*,·,·
CC(C)(C)n1nnnc1C(c1cccs1)N1CCC2(CC1)C(=O)NCN2c1ccccc1 (stereo not given),·,-2.4,·,·
COc1ccc(-n2nnnc2C(CCSC)N2CCC(n3c(=O)[nH]c4ccccc43)CC2)cc1 (stereo not given),·,-2.6,·,·
CN(C)C(=O)Oc1ccc(-c2cn3cc(Cl)ccc3n2)cc1,86.4*,76.0*,53.5*,0.1
CC(=O)C1C(N2CC2)CC2C3CC=C4CC(O)CCC4(C)C3CCC21C (stereo not given),·,12.1,·,·
C#CCCC[C@@H]1OC(=O)CNC(=O)C([C@@H](C)CC)NC(=O)[C@@H]2CCCN2C(=O)C([C@@H](C)CC)OC(=O)[C@H](Cc2ccccc2)N(C)C(=O)[C@H](C(C)C)NC(=O)C1(C)C (stereo not given in full),·,-2.2,·,·
c1cc2c(cc1-c1ccc3c(c1)OCO3)CNCc1cnnn1-2,·,-19.2,·,·
CCC(C)C1NC(=O)C(NC(=O)C(CC(C)C)N(C)C(=O)C2CCCN2C(=O)C(C)O)C(C)OC(=O)C(Cc2ccc(OC)cc2)N(C)C(=O)C2CCCN2C(=O)C(CC(C)C)NC(=O)[C@H](C)C(=O)[C@H](C(C)C)OC(=O)CC1O (stereo not given in full),·,81.9*,·,·
CCCC1(CCC)C(=O)NC(=NCc2ccccc2)NC1=O,-5.8,77.2*,2.4,1.1
ClCCN(CCCl)c1ccc(C=Cc2ccncn2)cc1,·,8.4,·,·
CC1=NNC(=O)C1Br (stereo not given),·,12.2,·,·
CC1=CC2/C=C(\C)CCC(O)C(O)/C=C/C(=O)C23C(=O)NC(CC(C)C)C3C1C (stereo not given),-7.4,90.5*,4.2,1.1
COc1ccc(-c2cc(C(=O)N3CCC4(CC3)OCCO4)c3ccccc3n2)cc1,·,41.9,·,·
C=CC1CN2CCC1CC2[C@@H](OC(=O)c1ccc(OC)cc1)c1ccnc2ccccc12 (stereo not given in full),-5.6,-0.2,53.5*,1.1
COc1ccc(-n2nnnc2C(CCc2ccccc2)N2CCC(n3c(=O)[nH]c4ccccc43)CC2)cc1 (stereo not given),·,89.9*,·,·
CC[n+]1c(/C=C/C=C/c2ccc(N(C)C)cc2)sc2ccccc21,·,63.3*,48.4,·
C[C@H](NC(=O)CCC(=O)N1C[C@H]2C[C@H](C1)c1cccc(=O)n1C2)c1ccccc1,·,5.6,·,·
CC(=O)OC1C(=O)OCC23CCC4(C)OC4C2OC2CC(OC(=O)C=CC=CC(=O)OCCC1C)C3(C)C21CO1 (stereo not given),·,64.3*,·,·
CCOC(=O)[C@]12Cc3cc(OC)ccc3[C@H]1N(C1CCCCC1)C(=O)c1cc(OC)ccc12,·,75.7*,·,·
CCOC(=O)[C@]12Cc3cc(C)ccc3[C@H]1N(C1CCCCC1)C(=O)c1cc(OC)ccc12,·,95.8*,·,·
CCOC(=O)[C@]12Cc3cc(OC)ccc3[C@H]1N(Cc1ccccc1)C(=O)c1ccccc12,·,4.6,·,·
CN(C)c1ccc(/C=C/C=C/c2sc3ccccc3[n+]2C)cc1,·,33.2,45.4,·
